# Experimental data as given in ChEMBL document CHEMBL3525926, “CYP2C9-mediated metabolic activation of losartan detected by a highly sensitive cell-based screening assay” (Drug Metab Dispos, 2011).
# Assays:
# Type in all cases: ADME, cell-based
# Conditions in all cases: hepg2, 24 h
# Cytochrome P450 2C9 [1] = target: T1, Cytochrome P450 2C9 (Homo sapiens, UniProt P11712); assay: Metabolic activation assessed as CYP2C9 activation-induced cytotoxicity in human HepG2 cells transfected with human AdCYP2C9 at MOI 10 for 2 days in presence of siNrf2 at 25 to 100 uM after 24 hrs by WST-8 assay
# T1 sequence (P11712 whole entry): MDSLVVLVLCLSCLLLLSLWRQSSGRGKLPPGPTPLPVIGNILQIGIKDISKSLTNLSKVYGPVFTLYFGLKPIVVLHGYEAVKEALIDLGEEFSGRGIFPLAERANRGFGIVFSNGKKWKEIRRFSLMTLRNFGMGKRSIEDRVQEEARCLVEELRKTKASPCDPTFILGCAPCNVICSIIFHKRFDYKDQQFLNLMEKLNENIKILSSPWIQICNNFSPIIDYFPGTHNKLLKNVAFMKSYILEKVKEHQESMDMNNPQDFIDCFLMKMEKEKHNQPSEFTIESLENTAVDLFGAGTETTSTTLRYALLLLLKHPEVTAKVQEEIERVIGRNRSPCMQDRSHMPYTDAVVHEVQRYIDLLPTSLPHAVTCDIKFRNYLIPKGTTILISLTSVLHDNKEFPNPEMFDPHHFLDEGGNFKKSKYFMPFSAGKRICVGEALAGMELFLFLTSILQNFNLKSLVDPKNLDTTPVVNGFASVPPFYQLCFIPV
# Cytochrome P450 2C9 [2] = target: T1, Cytochrome P450 2C9; assay: Metabolic activation assessed as CYP2C9 activation-induced cytotoxicity in human HepG2 cells transfected with human AdCYP2C9 at MOI 10 for 2 days in presence of siNrf2 at 25 to 75 uM after 24 hrs by WST-8 assay
# In short: (§1)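 HepG2 cells reverse-transfected with 10 nM siNrf2 at seeding (1.0×10^4 cells/well), incubated 24 h, then infected with CYP2C9-expressing adenovirus (AdGFP as control) at MOI 10 for 2 days in 5% FBS medium. Drugs added for 24 h. Viability read by WST-8 (absorbance 450 nm) or CellTiter-Glo ATP luminescence. Expressed as % of untreated cells; means ± S.D., n = 3; two-tailed t test versus AdGFP cells.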
# Cytochrome P450 2C9 [3] = target: T1, Cytochrome P450 2C9; assay: Metabolic activation assessed as CYP2C9 activation-induced cytotoxicity in human HepG2 cells transfected with human AdCYP2C9 at MOI 10 for 2 days in presence of siNrf2 at 100 uM after 24 hrs by WST-8 assay; in short: as §1
# Cytochrome P450 2C9 [4] = target: T1, Cytochrome P450 2C9; assay: Metabolic activation assessed as CYP2C9 activation-induced cytotoxicity in human HepG2 cells transfected with human AdCYP2C9 at MOI 10 for 2 days in presence of siNrf2 at 50 to 200 uM after 24 hrs by WST-8 assay; in short: as §1
# Cytochrome P450 2C9 [5] = target: T1, Cytochrome P450 2C9; assay: Metabolic activation assessed as CYP2C9 activation-induced cytotoxicity in human HepG2 cells transfected with human AdCYP2C9 at MOI 10 for 2 days in presence of siScramble at 25 to 100 uM after 24 hrs by ATP assay
# In short: (§2)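 HepG2 cells reverse-transfected with 10 nM scrambled control siRNA at seeding (1.0×10^4 cells/well), then after 24 h infected with CYP2C9-expressing adenovirus (AdGFP control) at MOI 10 for 2 days. Drugs added for 24 h. Viability by CellTiter-Glo ATP luminescence, as % of untreated cells; means ± S.D., n = 3; two-tailed t test versus AdGFP cells.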
# Cytochrome P450 2C9 [6] = target: T1, Cytochrome P450 2C9; assay: Metabolic activation assessed as CYP2C9 activation-induced cytotoxicity in human HepG2 cells transfected with human AdCYP2C9 at MOI 10 for 2 days in presence of siNrf2 at 50 to 200 uM after 24 hrs by ATP assay; in short: as §1
# Cytochrome P450 2C9 [7] = target: T1, Cytochrome P450 2C9; assay: Metabolic activation assessed as CYP2C9 activation-induced cytotoxicity in human HepG2 cells transfected with human AdCYP2C9 at MOI 10 for 2 days in presence of siScramble at 50 to 200 uM after 24 hrs by ATP assay; in short: as §2
# Cytochrome P450 2C9 [8] = target: T1, Cytochrome P450 2C9; assay: Metabolic activation assessed as CYP2C9 activation-induced cytotoxicity in human HepG2 cells transfected with human AdCYP2C9 at MOI 10 for 2 days in presence of siNrf2 at 100 to 200 uM after 24 hrs by WST-8 assay; in short: as §1
Compound,Activity (Cytochrome P450 2C9 [1]),further results
CCCCc1nc(Cl)c(C=O)n1Cc1ccc(-c2ccccc2-c2nn[nH]n2)cc1,Non-toxic,
CCCCc1nc(Cl)c(C(=O)O)n1Cc1ccc(-c2ccccc2-c2nn[nH]n2)cc1 [CARBOXYLIC ACID METABOLITE],Non-toxic,
CCCCc1ncc(/C=C(\Cc2cccs2)C(=O)O)n1Cc1ccc(C(=O)O)cc1 [EPROSARTAN],Toxic,
CC(C)C(=O)Nc1ccc([N+](=O)[O-])c(C(F)(F)F)c1 [FLUTAMIDE],,Activity (Cytochrome P450 2C9 [2]): Non-toxic
CC(C)n1c(/C=C/C(O)CC(O)CC(=O)O)c(-c2ccc(F)cc2)c2ccccc21 (stereo not drawn) [FLUVASTATIN],,Activity (Cytochrome P450 2C9 [3]): Toxic; Activity (Cytochrome P450 2C9 [4]): Non-toxic
CCCCC1=NC2(CCCC2)C(=O)N1Cc1ccc(-c2ccccc2-c2nnn[nH]2)cc1 [IRBESARTAN],Toxic,
CCCCc1nc(Cl)c(CO)n1Cc1ccc(-c2ccccc2-c2nn[nH]n2)cc1 [LOSARTAN],Toxic,Activity (Cytochrome P450 2C9 [5]): Non-toxic
CCCc1nc2c(C)cc(-c3nc4ccccc4n3C)cc2n1Cc1ccc(-c2ccccc2C(=O)O)cc1 [TELMISARTAN],Toxic,
CN(C/C=C/C#CC(C)(C)C)Cc1cccc2ccccc12 [TERBINAFINE],Toxic,Activity (Cytochrome P450 2C9 [5]): Toxic
O=C(O)COc1ccc(C(=O)c2cccs2)c(Cl)c1Cl [TICRYNAFEN],,Activity (Cytochrome P450 2C9 [6]): Toxic; Activity (Cytochrome P450 2C9 [7]): Non-toxic; Activity (Cytochrome P450 2C9 [8]): Toxic
CCCC(CCC)C(=O)O [VALPROIC ACID],,Activity (Cytochrome P450 2C9 [4]): Non-toxic
CCCCC(=O)N(Cc1ccc(-c2ccccc2-c2nnn[nH]2)cc1)[C@H](C(=O)O)C(C)C [VALSARTAN],Toxic,
Cc1ccc(-c2nc3ccc(C)cn3c2CC(=O)N(C)C)cc1 [ZOLPIDEM],Toxic,
